# System: PBMCs
# Assay: IL-1β secretion assay
# Format: cell-based, human
# Method in brief: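 NK cells, MD-PBMCs, PBMCs or granulocytes (1.5 million/mL) or PBMC+granulocytes (0.75 million/mL each), per donor, exposed 24 h, 48 h or 6 days to 0.05–5 μM test compound diluted from DMSO stock, with DMSO controls. Supernatants kept at −70 °C. IL-1β by sandwich ELISA: HRP detection antibody, acid-stopped substrate, A450 against standards. Detection limit 3 pg/mL; triplicates; ANOVA then t test versus control, p<0.05.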
smiles,measurement,setting,value
"CCC[CH2][Sn][CH2]CCC [DBT, Dibutyltin]",average of the maximum fold increase in IL-β secretion,"24 h, across donors",3.2 fold
same,Interleukin 1 beta secreted,"donor F148, 24 h, 0.05 μM DBT",120.533 ± 8.211 ng/mL
same,Interleukin 1 beta secreted,"donor F148, 24 h, 0.1 μM DBT",107.467 ± 4.636 ng/mL
same,Interleukin 1 beta secreted,"donor F148, 24 h, 0.25 μM DBT",137.333 ± 3.926 ng/mL
same,Interleukin 1 beta secreted,"donor F148, 24 h, 0.5 μM DBT",32.4 ± 1.833 ng/mL
same,Interleukin 1 beta secreted,"donor F148, 24 h, 1 μM DBT",11.6 ± 11.085 ng/mL
same,Interleukin 1 beta secreted,"donor F148, 24 h, 2.5 μM DBT",12.133 ± 0.462 ng/mL
same,Interleukin 1 beta secreted,"donor F148, 24 h, 5 μM DBT",11.867 ± 0.924 ng/mL
same,Interleukin 1 beta secreted,"donor F148, 48 h, 0.05 μM DBT",15851 ± 836 ng/mL
same,Interleukin 1 beta secreted,"donor F148, 48 h, 0.1 μM DBT",17620 ± 257 ng/mL
same,Interleukin 1 beta secreted,"donor F148, 48 h, 0.25 μM DBT",18728 ± 597 ng/mL
same,Interleukin 1 beta secreted,"donor F148, 48 h, 0.5 μM DBT",5493 ± 409 ng/mL
same,Interleukin 1 beta secreted,"donor F148, 48 h, 1 μM DBT",2224 ± 329 ng/mL
same,Interleukin 1 beta secreted,"donor F148, 48 h, 5 μM DBT",483 ± 358 ng/mL
same,Interleukin 1 beta secreted,"donor F148, 6 day, 0.1 μM DBT",25 ± 0 ng/mL
same,Interleukin 1 beta secreted,"donor F148, 6 day, 0.25 μM DBT",25 ± 1 ng/mL
same,Interleukin 1 beta secreted,"donor F148, 6 day, 0.5 μM DBT",6 ± 0 ng/mL
same,Interleukin 1 beta secreted,"donor F154, 24 h, 0.05 μM DBT",5.056 ± 0.273 ng/mL
same,Interleukin 1 beta secreted,"donor F154, 24 h, 0.1 μM DBT",4.568 ± 0.168 ng/mL
same,Interleukin 1 beta secreted,"donor F154, 24 h, 0.25 μM DBT",1.383 ± 0.123 ng/mL
same,Interleukin 1 beta secreted,"donor F154, 24 h, 0.5 μM DBT",0.765 ± 0.084 ng/mL
same,Interleukin 1 beta secreted,"donor F154, 24 h, 1 μM DBT",0.38 ± 0.013 ng/mL
same,Interleukin 1 beta secreted,"donor F154, 24 h, 2.5 μM DBT",0.111 ± 0.067 ng/mL
same,Interleukin 1 beta secreted,"donor F154, 48 h, 0.05 μM DBT",4249 ± 294 ng/mL
same,Interleukin 1 beta secreted,"donor F154, 48 h, 0.1 μM DBT",4193 ± 556 ng/mL
same,Interleukin 1 beta secreted,"donor F154, 48 h, 0.25 μM DBT",1687 ± 42 ng/mL
same,Interleukin 1 beta secreted,"donor F154, 48 h, 0.5 μM DBT",1036 ± 128 ng/mL
same,Interleukin 1 beta secreted,"donor F154, 48 h, 1 μM DBT",1325 ± 72 ng/mL
same,Interleukin 1 beta secreted,"donor F154, 48 h, 2.5 μM DBT",378 ± 61 ng/mL
same,Interleukin 1 beta secreted,"donor F154, 48 h, 5 μM DBT",193 ± 0 ng/mL
same,Interleukin 1 beta secreted,"donor F154, 6 day, 0.05 μM DBT",3507 ± 155 ng/mL
same,Interleukin 1 beta secreted,"donor F154, 6 day, 0.1 μM DBT",3300 ± 114 ng/mL
same,Interleukin 1 beta secreted,"donor F154, 6 day, 0.25 μM DBT",3816 ± 464 ng/mL
same,Interleukin 1 beta secreted,"donor F154, 6 day, 0.5 μM DBT",2056 ± 114 ng/mL
same,Interleukin 1 beta secreted,"donor F154, 6 day, 1 μM DBT",2531 ± 464 ng/mL
same,Interleukin 1 beta secreted,"donor F154, 6 day, 2.5 μM DBT",586 ± 179 ng/mL
same,Interleukin 1 beta secreted,"donor F154, 6 day, 5 μM DBT",118 ± 146 ng/mL
same,Interleukin 1 beta secreted,"donor F159, 24 h, 0.05 μM DBT",2.812 ± 0.15 ng/mL
same,fold increase in IL-1β secretion,"donor F159, 24 h, 0.05 μM DBT",1.7 fold
same,Interleukin 1 beta secreted,"donor F159, 24 h, 0.1 μM DBT",6.376 ± 0.233 ng/mL
same,fold increase in IL-1β secretion,"donor F159, 24 h, 0.1 μM DBT",3.8 fold
same,Interleukin 1 beta secreted,"donor F159, 24 h, 0.25 μM DBT",5.803 ± 0.15 ng/mL
same,fold increase in IL-1β secretion,"donor F159, 24 h, 0.25 μM DBT",3.4 fold
same,Interleukin 1 beta secreted,"donor F159, 24 h, 0.5 μM DBT",1.667 ± 0.112 ng/mL
same,Interleukin 1 beta secreted,"donor F159, 24 h, 1 μM DBT",0.812 ± 0.065 ng/mL
same,Interleukin 1 beta secreted,"donor F159, 48 h, 0.05 μM DBT",1034 ± 299 ng/mL
same,Interleukin 1 beta secreted,"donor F159, 48 h, 0.1 μM DBT",1211 ± 71 ng/mL
same,Interleukin 1 beta secreted,"donor F159, 48 h, 0.25 μM DBT",1243 ± 192 ng/mL
same,Interleukin 1 beta secreted,"donor F159, 48 h, 0.5 μM DBT",1099 ± 93 ng/mL
same,Interleukin 1 beta secreted,"donor F159, 48 h, 1 μM DBT",1246 ± 9 ng/mL
same,Interleukin 1 beta secreted,"donor F159, 48 h, 2.5 μM DBT",532 ± 101 ng/mL
same,Interleukin 1 beta secreted,"donor F159, 48 h, 5 μM DBT",565 ± 15 ng/mL
same,Interleukin 1 beta secreted,"donor F159, 6 day, 0.05 μM DBT",210 ± 62 ng/mL
same,Interleukin 1 beta secreted,"donor F159, 6 day, 0.1 μM DBT",236 ± 10 ng/mL
same,Interleukin 1 beta secreted,"donor F159, 6 day, 0.25 μM DBT",507 ± 21 ng/mL
same,Interleukin 1 beta secreted,"donor F159, 6 day, 0.5 μM DBT",229 ± 7 ng/mL
same,Interleukin 1 beta secreted,"donor F159, 6 day, 1 μM DBT",256 ± 12 ng/mL
same,Interleukin 1 beta secreted,"donor F159, 6 day, 2.5 μM DBT",52 ± 1 ng/mL
same,Interleukin 1 beta secreted,"donor F159, 6 day, 5 μM DBT",51 ± 9 ng/mL
same,Interleukin 1 beta secreted,"donor F173, 24 h, 0.05 μM DBT",7.072 ± 0.935 ng/mL
same,Interleukin 1 beta secreted,"donor F173, 24 h, 0.1 μM DBT",8.1 ± 0.822 ng/mL
same,Interleukin 1 beta secreted,"donor F173, 24 h, 0.25 μM DBT",4.443 ± 0.405 ng/mL
same,Interleukin 1 beta secreted,"donor F173, 24 h, 0.5 μM DBT",20.063 ± 1.077 ng/mL
same,Interleukin 1 beta secreted,"donor F173, 24 h, 1 μM DBT",9.989 ± 0.155 ng/mL
same,Interleukin 1 beta secreted,"donor F173, 24 h, 2.5 μM DBT",3.813 ± 0.058 ng/mL
same,Interleukin 1 beta secreted,"donor F173, 24 h, 5 μM DBT",2.517 ± 0.073 ng/mL
same,Interleukin 1 beta secreted,"donor F173, 48 h, 0.05 μM DBT",614 ± 63 ng/mL
same,Interleukin 1 beta secreted,"donor F173, 48 h, 0.1 μM DBT",500 ± 41 ng/mL
same,Interleukin 1 beta secreted,"donor F173, 48 h, 0.25 μM DBT",425 ± 20 ng/mL
same,Interleukin 1 beta secreted,"donor F173, 48 h, 0.5 μM DBT",745 ± 36 ng/mL
same,Interleukin 1 beta secreted,"donor F173, 48 h, 1 μM DBT",2064 ± 194 ng/mL
same,Interleukin 1 beta secreted,"donor F173, 48 h, 2.5 μM DBT",591 ± 32 ng/mL
same,Interleukin 1 beta secreted,"donor F173, 48 h, 5 μM DBT",478 ± 32 ng/mL
same,Interleukin 1 beta secreted,"donor F173, 6 day, 0.05 μM DBT",465 ± 151 ng/mL
same,Interleukin 1 beta secreted,"donor F173, 6 day, 0.1 μM DBT",398 ± 28 ng/mL

# From paper PMC5114172 (Journal of applied toxicology : JAT, 2016)
